{"data": "Measured values of several laboratories", "read-out": "microbial growth"}
{"Structure (SMILES)": "Nc1ccc(-c2nc(-c3ccc(Oc4ccccc4)cc3)no2)cc1", "organism": "Enterococcus faecium", "method": "broth dilution", "time": "24 h", "MIC": "> 32 µg/mL"}
{"Structure (SMILES)": "CC(C)Oc1c(NC(=O)c2ccc(NC(=O)[C@H](CC(N)=O)NC(=O)c3ccc(NC(=O)c4ccc(C#N)s4)cc3)cc2)ccc(C(=O)Nc2ccc(C(=O)O)cc2)c1O", "organism": "Citrobacter freundii", "strain": "DSM30039", "MIC": "≤ 0.03 µg/mL"}
{"Structure (SMILES)": "O=C(O)COc1cccc(Oc2ccc(-c3noc(-c4ccc(O)cc4)n3)cc2)c1", "organism": "Enterococcus faecium", "method": "broth dilution", "time": "24 h", "MIC": "> 32 µg/mL"}
{"Structure (SMILES)": "O=C(O)c1cn(C2CC2)c2cc(N3CCNCC3)c(F)cc2c1=O", "organism": "Mycobacterium intracellulare", "method": "resazurin", "strain": "ATCC23068", "MIC": "1 µg/mL"}
{"Structure (SMILES)": "C/C(=C\\c1ccc(O)cc1)C(=O)Nc1ccc(C(=O)N[C@@H](CC(N)=O)C(=O)Nc2ccc(C(=O)Nc3ccc(C(=O)Nc4ccc(C(=O)O)cc4)c(O)c3OC(C)C)cc2)cc1", "organism": "Citrobacter freundii", "strain": "DSM30039", "MIC": "0.125 µg/mL"}
{"Structure (SMILES)": "CC(C)Nc1cccc(-n2c(/C=C/c3ccc(C#N)cc3)nc3ccccc3c2=O)c1", "organism": "Enterococcus faecium", "method": "broth dilution", "strain": "NCTC7171", "MIC": "> 128 µg/mL"}
{"Structure (SMILES)": "O=[N+]([O-])c1ccc(-c2nc(-c3ccc(Oc4ccccc4)cc3)no2)cc1", "organism": "Enterococcus faecium", "method": "broth dilution", "time": "24 h", "MIC": "> 32 µg/mL"}
{"Structure (SMILES)": "CC(C)Oc1c(NC(=O)c2ccc(NC(=O)[C@H](CC(N)=O)NC(=O)c3ccc(NC(=O)c4ccc(C#N)cc4)cc3)cc2)ccc(C(=O)Nc2ccc(C(=O)O)cc2)c1O", "organism": "Citrobacter freundii", "strain": "DSM30039", "MIC": "≤ 0.03 µg/mL"}
{"Structure (SMILES)": "NC(=O)c1cccc(-n2c(/C=C/c3ccc(F)cc3)nc3ccccc3c2=O)c1", "organism": "Enterococcus faecium", "method": "broth dilution", "strain": "NCTC7171", "MIC": "> 128 µg/mL"}
{"Structure (SMILES)": "CO[C@@H](C(N)=O)[C@H](NC(=O)c1ccc(NC(=O)c2ccc(C#N)cc2)cc1)C(=O)Nc1ccc(C(=O)Nc2ccc(C(=O)Nc3ccc(C(=O)O)cc3)c(O)c2OC(C)C)cc1", "organism": "Citrobacter freundii", "strain": "DSM30039", "MIC": "≤ 0.03 µg/mL"}
{"Structure (SMILES)": "N#Cc1ccc(/C=C/c2nc3ccncc3c(=O)n2-c2cccc(O)c2)cc1", "organism": "Enterococcus faecium", "method": "broth dilution", "strain": "NCTC7171", "MIC": "128 µg/mL"}
{"Structure (SMILES)": "O=C(O)CCc1cccc(Oc2ccc(-c3noc(-c4ccc(O)cc4)n3)cc2)c1", "organism": "Enterococcus faecium", "method": "broth dilution", "time": "24 h", "MIC": "> 32 µg/mL"}
{"Structure (SMILES)": "O=C(O)c1cccc(-n2c(/C=C/c3ccc(F)cc3)nc3ccncc3c2=O)c1", "organism": "Enterococcus faecium", "method": "broth dilution", "strain": "NCTC7171", "MIC": "> 128 µg/mL"}
{"Structure (SMILES)": "O=C(O)Cc1ccccc1Oc1ccc(-c2noc(-c3ccc(O)cc3)n2)cc1", "organism": "Enterococcus faecium", "method": "broth dilution", "time": "24 h", "MIC": "> 32 µg/mL"}
{"Structure (SMILES)": "O=C(O)c1cn(C2CC2)c2cc(N3CCNCC3)c(F)cc2c1=O", "organism": "Citrobacter freundii", "strain": "DSM30039", "MIC": "≤ 0.03 µg/mL"}
